Experiment [1] deals with Rattus norvegicus. Put plainly: Diuretic activity in acute sodium loaded Wistar rat assessed as urine volume at 50 mg/kg, po measured for 0 to 5 hrs post drug dosing relative to urea. It is filed as functional. Summed up:
(§1)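 Female Wistar rats (150–200 g), fasted 16 h. Drug in 1% saline given orally at 15 mL/kg; animals kept in individual metabolic cages with water ad libitum. Urine collected 0–5 h. Each test had vehicle and urea (1000 mg/kg) groups. Na⁺ and K⁺ measured by flame photometry, Cl⁻ by chloride analyzer. Group means for volume and each ion expressed as a ratio to the urea group.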

For experiment [2], the system named is Rattus norvegicus. The experiment is described as follows: Diuretic activity in acute sodium loaded Wistar rat assessed as sodium level in urine at 50 mg/kg, po measured for 0 to 5 hrs post drug dosing by flame photometer relative to urea. It is filed as functional. Summed up:
as §1

Experiment [3] deals with Rattus norvegicus. Put plainly: Diuretic activity in acute sodium loaded Wistar rat assessed as potassium level in urine at 50 mg/kg, po measured for 0 to 5 hrs post drug dosing by flame photometer relative to urea. It is filed as functional. Summed up: as §1
Experiment [4] concerns Rattus norvegicus. The experiment is described as follows: Antihypertensive activity in spontaneous hypertensive rat assessed as drop in systolic blood pressure at 10 mg/kg, po administered at 0 hrs on days 1, 2 and 3 measured at 2 hrs after drug dose on day 3 by indirect tail-cuff method. In kind it is functional, Artery. Summed up:
(§2)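 Spontaneously hypertensive rats, tail-cuff (indirect) systolic pressure. Pairs of rats held in a wire basket, conditioned 20 min in a 40 °C incubator. Each reading is the mean of 3–5 determinations. Rats had 2-week training for baseline; those below 175 mmHg were excluded. Oral dosing at 0 h on days 1–3 in groups of six, read before dosing and 2 h after the day-3 dose; paired t test.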

For experiment [5], the system named is Rattus norvegicus. Put plainly: Diuretic activity in acute sodium loaded Wistar rat assessed as urine volume at 25 mg/kg, po measured for 0 to 5 hrs post drug dosing relative to urea. It is filed as functional. Summed up: as §1
In experiment [6] the test system is Rattus norvegicus. The experiment is described as follows: Diuretic activity in acute sodium loaded Wistar rat assessed as sodium level in urine at 25 mg/kg, po measured for 0 to 5 hrs post drug dosing by flame photometer relative to urea. It is filed as functional. Summed up:
as §1

The subject of experiment [7] is Rattus norvegicus. The experiment is described as follows: Diuretic activity in acute sodium loaded Wistar rat assessed as potassium level in urine at 25 mg/kg, po measured for 0 to 5 hrs post drug dosing by flame photometer relative to urea. In kind it is functional. Summed up:
as §1

In experiment [8] the test system is Rattus norvegicus. Put plainly: Diuretic activity in acute sodium loaded Wistar rat assessed as chloride level in urine at 50 mg/kg, po measured for 0 to 5 hrs post drug dosing by chloride analyzer relative to urea. It is filed as functional. Summed up: as §1
Another experiment concerns Mus musculus. Put plainly: Antidepressant activity in CD-1 mouse at 25 mg/kg, ip administered 30 mins prior to tetrabenazine challenge measured after 30 mins by tetrabenazine assay. It is filed as functional, organism-based. Further details: dose 25 mg/kg.
The subject of experiment [9] is Rattus norvegicus. The experiment is described as follows: Antihypertensive activity in spontaneous hypertensive rat assessed as drop in systolic blood pressure at 50 mg/kg, po administered at 0 hrs on days 1, 2 and 3 measured at 2 hrs after drug dose on day 3 by indirect tail-cuff method. It is filed as functional, Artery. Summed up: as §2
In experiment [10] the test system is Rattus norvegicus. The experiment is described as follows: Antihypertensive activity in spontaneous hypertensive rat assessed as drop in systolic blood pressure at 25 mg/kg, po administered at 0 hrs on days 1, 2 and 3 measured at 2 hrs after drug dose on day 3 by indirect tail-cuff method. In kind it is functional, Artery. Summed up:
as §2

The subject of experiment [11] is Rattus norvegicus. Put plainly: Diuretic activity in acute sodium loaded Wistar rat assessed as urine volume at 10 mg/kg, po measured for 0 to 5 hrs post drug dosing relative to urea. It is filed as functional. Summed up: as §1
Experiment [12] relates to Rattus norvegicus. The experiment is described as follows: Diuretic activity in acute sodium loaded Wistar rat assessed as urine volume at 5 mg/kg, po measured for 0 to 5 hrs post drug dosing relative to urea. In kind it is functional. Summed up: as §1
In experiment [13] the test system is Rattus norvegicus. The experiment is described as follows: Diuretic activity in acute sodium loaded Wistar rat assessed as urine volume at 2 mg/kg, po measured for 0 to 5 hrs post drug dosing relative to urea. In kind it is functional. Summed up:
as §1

Experiment [14] has as its system Rattus norvegicus. The experiment is described as follows: Diuretic activity in acute sodium loaded Wistar rat assessed as sodium level in urine at 10 mg/kg, po measured for 0 to 5 hrs post drug dosing by flame photometer relative to urea. In kind it is functional. Summed up: as §1
The test system of experiment [15] is Rattus norvegicus. Put plainly: Diuretic activity in acute sodium loaded Wistar rat assessed as sodium level in urine at 5 mg/kg, po measured for 0 to 5 hrs post drug dosing by flame photometer relative to urea. It is filed as functional. Summed up: as §1
The subject of experiment [16] is Rattus norvegicus. The experiment is described as follows: Diuretic activity in acute sodium loaded Wistar rat assessed as sodium level in urine at 2 mg/kg, po measured for 0 to 5 hrs post drug dosing by flame photometer relative to urea. It is filed as functional. Summed up: as §1
Experiment [17] deals with Rattus norvegicus. The experiment is described as follows: Diuretic activity in acute sodium loaded Wistar rat assessed as potassium level in urine at 10 mg/kg, po measured for 0 to 5 hrs post drug dosing by flame photometer relative to urea. In kind it is functional. Summed up: as §1
Experiment [18] relates to Rattus norvegicus. The experiment is described as follows: Diuretic activity in acute sodium loaded Wistar rat assessed as potassium level in urine at 5 mg/kg, po measured for 0 to 5 hrs post drug dosing by flame photometer relative to urea. In kind it is functional. Summed up:
as §1

For experiment [19], the system named is Rattus norvegicus. The experiment is described as follows: Diuretic activity in acute sodium loaded Wistar rat assessed as potassium level in urine at 2 mg/kg, po measured for 0 to 5 hrs post drug dosing by flame photometer relative to urea. It is filed as functional. Summed up:
as §1

Experiment [20] deals with Rattus norvegicus. The experiment is described as follows: Diuretic activity in acute sodium loaded Wistar rat assessed as chloride level in urine at 10 mg/kg, po measured for 0 to 5 hrs post drug dosing by chloride analyzer relative to urea. In kind it is functional. Summed up:
as §1

The test system of experiment [21] is Rattus norvegicus. The experiment is described as follows: Diuretic activity in acute sodium loaded Wistar rat assessed as chloride level in urine at 5 mg/kg, po measured for 0 to 5 hrs post drug dosing by chloride analyzer relative to urea. In kind it is functional. Summed up:
as §1

Experiment [22] concerns Rattus norvegicus. Put plainly: Diuretic activity in acute sodium loaded Wistar rat assessed as chloride level in urine at 2 mg/kg, po measured for 0 to 5 hrs post drug dosing by chloride analyzer relative to urea. It is filed as functional. Summed up: as §1
The subject of experiment [23] is Rattus norvegicus. Put plainly: Hypotensive activity in DOCA rat at 25 to 50 mg/kg, po. In kind it is functional, organism-based.
The subject of experiment [24] is Canis familiaris. Put plainly: Antihypertensive activity in acute anesthetized dog at 10 mg/kg, iv. Particulars: Canis lupus familiaris. Further details: dose 10 mg/kg. It is filed as functional, organism-based.
The test system of experiment [25] is Canis familiaris. Put plainly: Diuretic activity in dog at 1 to 50 mg/kg, po. It is filed as functional, organism-based. As to conditions: Canis lupus familiaris, Urine.
The subject of experiment [26] is Canis familiaris. The experiment is described as follows: Diuretic activity in dog at 20 mg/kg, iv. It is filed as functional, organism-based. Further details: dose 20 mg/kg. Particulars: Canis lupus familiaris, Urine.
For the next experiment, the system named is Rhesus monkey. Put plainly: Diuretic activity in rhesus monkey at 10 to 20 mg/kg, po. It is filed as functional, organism-based. Particulars: Macaca mulatta, Urine.
Experiment [27] deals with Rattus norvegicus. The experiment is described as follows: Diuretic activity in acute sodium loaded Wistar rat assessed as chloride level in urine at 25 mg/kg, po measured for 0 to 5 hrs post drug dosing by chloride analyzer relative to urea. It is filed as functional. Summed up: as §1
The subject of experiment [28] is Rattus norvegicus. The experiment is described as follows: Antihypertensive activity in spontaneous hypertensive rat assessed as drop in systolic blood pressure at 100 mg/kg, po administered at 0 hrs on days 1, 2 and 3 measured at 2 hrs after drug dose on day 3 by indirect tail-cuff method. It is filed as functional, Artery. Summed up:
as §2

Active and inactive are the calls of the source. The rule behind the calls is not given here.

Take `NS(=O)(=O)c1cc2c(cc1Cl)N=CNS2(=O)=O` [CHLOROTHIAZIDE]: the figures for the Ratio with Rattus norvegicus [1], with Rattus norvegicus [2] and in the experiment with Rattus norvegicus [3] were 1.6, 2.2 and 1.1, respectively.
Take `N=C(N)NCCN1CCCCCCC1` [GUANETHIDINE]: the Activity with Rattus norvegicus [4] came to 34 mmHg.
Regarding `COc1ccc(SN2CCC3(CC2)OC(c2ccccc2)c2ccccc23)cc1` (stereo not given), the Ratio in the experiment with Rattus norvegicus [1] was 1.47; in the experiment on Rattus norvegicus [5] it was 1.4; with Rattus norvegicus [2], 1.78; in the experiment with Rattus norvegicus [6], 0.97; in the experiment with Rattus norvegicus [3], 0.8; with Rattus norvegicus [7], 0.84. The Ratio with Rattus norvegicus [8] is 1.47. In the experiment with Mus musculus, the result was inactive. The Activity in the experiment on Rattus norvegicus [9] is reported as 14 mmHg.
Turning to `c1ccc(SN2CCC3(CC2)OC(c2ccccc2)c2ccccc23)cc1` (stereo not given), the Activity is listed as 44 mmHg with Rattus norvegicus [10] and 66 mmHg in the experiment on Rattus norvegicus [9]. Besides, the Ratio with Rattus norvegicus [1] was 1.71; in the experiment with Rattus norvegicus [5] it was 2.2; in the experiment with Rattus norvegicus [11], 1.49; with Rattus norvegicus [12] it was 1.2; in the experiment with Rattus norvegicus [13], 1; in the experiment with Rattus norvegicus [2], 1.83. Besides, the Ratio with Rattus norvegicus [6] came out at 2.5; with Rattus norvegicus [14], 1.69; with Rattus norvegicus [15], 1.31; in the experiment on Rattus norvegicus [16], 1.2; with Rattus norvegicus [3] it was 0.97; in the experiment with Rattus norvegicus [7], 1.2. For the same molecule, the Ratio in the experiment on Rattus norvegicus [17] is on record as 0.94; with Rattus norvegicus [18], 0.86; in the experiment with Rattus norvegicus [19] it was 0.74; in the experiment with Rattus norvegicus [8], 1.85; in the experiment with Rattus norvegicus [20] it was 1.62; in the experiment on Rattus norvegicus [21], 1.43. The Ratio in the experiment with Rattus norvegicus [22] came out at 1.19. For the same molecule, the outcome in the experiment on Rattus norvegicus [23] was Active. Moreover, the outcome with Canis familiaris [24], in the experiment on Canis familiaris [25], in the experiment with Canis familiaris [26], in the experiment on Rhesus monkey and in the experiment with Mus musculus was inactive.
As to `O=[N+]([O-])c1ccc(SN2CCC3(CC2)OC(c2ccccc2)c2ccccc23)cc1` (stereo not given), in the experiment on Rattus norvegicus [10], the Activity is 9 mmHg. In addition, the Ratio with Rattus norvegicus [1] was found to be 1.73; in the experiment with Rattus norvegicus [5], 0.59; with Rattus norvegicus [2], 2.41; in the experiment with Rattus norvegicus [6], 0.76; with Rattus norvegicus [3] it was 1.2; in the experiment on Rattus norvegicus [7] it was 0.58. Moreover, the figures for the Ratio in the experiment with Rattus norvegicus [8] and in the experiment on Rattus norvegicus [27] were 2.3 and 0.75, respectively. Also, in the experiment with Mus musculus, the result was inactive.
Regarding `[O-][S+](c1ccccc1)N1CCC2(CC1)OC(c1ccccc1)c1ccccc12` (stereo not given), in the experiment on Rattus norvegicus [28], the Activity is reported as 22 mmHg. In addition, the Ratio with Rattus norvegicus [1] is 1.74; in the experiment on Rattus norvegicus [5], 0.81; with Rattus norvegicus [2], 2.2; in the experiment with Rattus norvegicus [6], 1.22; in the experiment with Rattus norvegicus [3] it was 1; in the experiment on Rattus norvegicus [7] it was 0.68. The Ratio in the experiment with Rattus norvegicus [27] is listed as 1.18. In addition, the outcome in the experiment on Mus musculus was inactive.
For `O=S(=O)(c1ccccc1)N1CCC2(CC1)OC(c1ccccc1)c1ccccc12` (stereo not given), the Ratio in the experiment with Rattus norvegicus [1] is given as 0.63; in the experiment on Rattus norvegicus [2], 0.7; in the experiment on Rattus norvegicus [3], 0.57; in the experiment with Rattus norvegicus [8] it was 0.79. Moreover, in the experiment with Mus musculus, the result was inactive. Also, in the experiment on Rattus norvegicus [9], the Activity is reported as 13 mmHg.

The values above are taken from ChEMBL document CHEMBL3244070, “Spiro[isobenzofuran-1(3H),4'-piperidines]. 3. Diuretic and antihypertensive properties of compounds containing a sulfur attached to nitrogen” (1978).
